The target in one assay is D(1A) dopamine receptor (Rattus norvegicus, UniProt P18901). Description: Inhibition of [3H]-SCH- 23390 binding to the rat striatal membranes. The class given is cell membranes, Membrane. A digest of the protocol:
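Striatal membranes washed twice at 20000g, resuspended in Tris with 5 mM MgSO4, 0.5 mM EDTA, 0.02% ascorbic acid, sonicated. Membranes (100 µg protein) incubated 1 h at 25 °C with 0.25 nM [3H]SCH 23390 and test drug. Nonspecific binding defined with 30 µM SK&F 38393. Filtration, then scintillation counting. IC50 from curves of 4-11 concentrations, 4-6 determinations per concentration.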

Assay [1] concerns the target Sodium-dependent dopamine transporter (Rattus norvegicus, UniProt P23977). The assay can be described thus: Inhibition of [3H]dopamine uptake in rat striatal synaptosomes. Format: subcellular, Brain. A digest of the protocol:
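Synaptosomes from male Wistar rat striatum (sucrose homogenate, 1000g then 15000g pellet) in oxygenated Krebs-Ringer pH 7.6. Preincubated 5 min with 10 µM pargyline, then 5 min with 2 nM final [3H]dopamine. Stopped by ice-cold dilution and filtration. Retained radioactivity counted by liquid scintillation. IC50 from curves with 4-11 concentrations, 4-6 determinations each.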

In another assay the target is D(2) dopamine receptor (Rattus norvegicus, UniProt P61169). The assay can be described thus: Inhibition of [3H]-Raclopride binding to the rat striatal membranes. Format: cell membranes, Membrane. A digest of the protocol:
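Rat striatum homogenized in 50 mM Tris-HCl pH 7.4, washed four times by centrifugation at 20000g, resuspended in Tris with 120 mM NaCl, 5 mM KCl, 1 mM CaCl2, 1 mM MgCl2, 0.1% ascorbic acid. Membranes (200 µg protein) incubated 1 h at 25 °C with 0.5 nM [3H]raclopride plus drug. Nonspecific binding defined with 50 µM apomorphine. Filtration, scintillation counting. IC50 from 4-11 concentrations, 4-6 determinations each.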

Structures are written as SMILES. Bounds are passed on as bounds.

Chain of D(1A) dopamine receptor (P18901 whole entry): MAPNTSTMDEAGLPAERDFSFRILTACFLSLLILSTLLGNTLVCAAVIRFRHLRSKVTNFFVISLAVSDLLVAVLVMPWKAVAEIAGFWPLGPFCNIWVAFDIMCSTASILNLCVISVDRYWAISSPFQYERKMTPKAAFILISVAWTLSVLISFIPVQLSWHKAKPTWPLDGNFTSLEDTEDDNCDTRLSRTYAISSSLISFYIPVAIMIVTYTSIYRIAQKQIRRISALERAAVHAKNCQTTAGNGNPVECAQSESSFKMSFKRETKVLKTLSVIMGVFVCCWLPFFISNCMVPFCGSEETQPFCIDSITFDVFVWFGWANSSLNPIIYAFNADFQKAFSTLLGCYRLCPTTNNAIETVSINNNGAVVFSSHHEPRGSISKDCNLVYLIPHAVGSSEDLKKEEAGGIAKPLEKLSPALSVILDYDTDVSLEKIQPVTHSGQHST
Chain of Sodium-dependent dopamine transporter (P23977 whole entry): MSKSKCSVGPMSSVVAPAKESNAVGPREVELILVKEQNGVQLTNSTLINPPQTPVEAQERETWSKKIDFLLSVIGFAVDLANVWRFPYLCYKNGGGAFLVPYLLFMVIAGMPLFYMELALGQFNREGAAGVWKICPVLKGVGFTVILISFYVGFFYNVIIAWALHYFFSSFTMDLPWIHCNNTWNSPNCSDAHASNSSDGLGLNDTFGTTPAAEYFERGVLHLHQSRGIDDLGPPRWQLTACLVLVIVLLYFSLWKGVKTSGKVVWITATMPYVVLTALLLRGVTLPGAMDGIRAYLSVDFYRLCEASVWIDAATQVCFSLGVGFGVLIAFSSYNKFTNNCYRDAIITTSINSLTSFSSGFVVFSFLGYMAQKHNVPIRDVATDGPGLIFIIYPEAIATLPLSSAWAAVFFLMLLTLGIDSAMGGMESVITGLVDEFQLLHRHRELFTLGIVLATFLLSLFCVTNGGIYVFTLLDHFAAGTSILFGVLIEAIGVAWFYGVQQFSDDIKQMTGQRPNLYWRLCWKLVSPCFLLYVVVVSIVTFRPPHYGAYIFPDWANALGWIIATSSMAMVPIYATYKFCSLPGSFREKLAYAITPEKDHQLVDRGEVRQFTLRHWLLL
Chain of D(2) dopamine receptor (P61169 whole entry): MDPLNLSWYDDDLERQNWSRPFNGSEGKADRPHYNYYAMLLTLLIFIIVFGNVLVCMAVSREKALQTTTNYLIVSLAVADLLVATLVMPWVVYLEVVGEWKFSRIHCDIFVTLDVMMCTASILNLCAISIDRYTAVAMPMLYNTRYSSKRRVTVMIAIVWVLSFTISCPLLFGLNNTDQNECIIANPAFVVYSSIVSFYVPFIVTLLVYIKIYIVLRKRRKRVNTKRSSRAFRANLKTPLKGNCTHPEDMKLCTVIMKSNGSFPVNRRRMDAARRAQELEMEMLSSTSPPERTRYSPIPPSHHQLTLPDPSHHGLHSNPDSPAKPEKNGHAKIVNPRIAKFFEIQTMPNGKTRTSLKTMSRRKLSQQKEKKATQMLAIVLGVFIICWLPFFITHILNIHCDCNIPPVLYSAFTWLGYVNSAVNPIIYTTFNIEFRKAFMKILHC

For `c1ccc(C[C@H]2NCCc3cc4c(cc32)OCO4)cc1`, the concentration for half-maximal inhibition (IC50) – broadly, the concentration that inhibits the measured activity by half – is above 100 µM at D(1A) dopamine receptor, 6.8 µM in assay [1] and 53.1 µM at D(2) dopamine receptor.

Turning to `CCCN1CCc2cc(O)c(O)cc2[C@@H]1Cc1ccccc1`, the concentration for half-maximal inhibition (IC50) is 16.6 µM on D(1A) dopamine receptor, 64.8 µM in assay [1] and 14.7 µM at D(2) dopamine receptor.

As for `CCCN1CCc2cc3c(cc2[C@H]1Cc1ccccc1)OCO3`, the IC50 was above 100 µM on D(1A) dopamine receptor, 43.6 µM in assay [1] and above 100 µM at D(2) dopamine receptor.

Consider `CCCN1CCc2cc3c(cc2[C@@H]1Cc1ccccc1)OCO3`, for which the concentration for half-maximal inhibition (IC50) turned out to be 51.9 µM on D(1A) dopamine receptor, 20.3 µM in assay [1] and 21.9 µM at D(2) dopamine receptor.

As for `CCCN1CCc2cc(O)c(O)cc2[C@H]1Cc1ccccc1`, the IC50 was above 100 µM at D(1A) dopamine receptor, 91.5 µM in assay [1] and 61.2 µM on D(2) dopamine receptor.

Consider `c1ccc(C[C@@H]2NCCc3cc4c(cc32)OCO4)cc1`, for which the results for the half-maximal inhibitory concentration (IC50) (on D(1A) dopamine receptor; in assay [1]; on D(2) dopamine receptor) were 23.9 µM, 3.6 µM and 4 µM, respectively.

For the origin of these results see ChEMBL document CHEMBL1134489, “Enantioselective syntheses of dopaminergic (R)- and (S)-benzyltetrahydroisoquinolines” (J Med Chem, 2001).
